A short description of one series: Ang-. In kind it is in vitro ADME, rat. The note with it: n=3. The method, boiled down:
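NRK-52E cells grown to confluence are serum-starved 24 h, then kept 48 h in serum-free or 100 uM glycated albumin (MGA) medium. They are harvested, frozen at −80°C and homogenized in 10 mM HEPES, 125 mM NaCl, 10 μM ZnCl2, pH 7.4, then spun at 100,000g. 125I-Ang-(1-7) (0.5 nM) is incubated with 2 μg supernatant protein for 30 min at 37°C and stopped with ice-cold 1.0% phosphoric acid. Products are separated by isocratic reverse-phase HPLC with flow-through γ detection, identified against 125I standards, and reported as fmol/mg/min (Bradford protein).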

Series [1] relates to α-SMA in NRK-52E cells. Briefly: α-SMA immunofluorescent staining. The format is cell-based, rat. The note with it: 100 μM MGA 72 h, Ang-(1-7) 100 nM + DAL 10 μM. The procedure, abridged:
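NRK-52E cells were grown 2 days on chamber slides in 5% FBS medium, then serum-free for 24 h. They were treated 72 h with 100 μM MGA ± test agents and fixed in 2% paraformaldehyde for 15 min. After 0.2% Triton permeabilisation and 3% BSA block, cells were stained overnight at 4°C with mouse anti-α-SMA (1:200), then Alexa Fluor 568 anti-mouse (1:400); nuclei with DAPI. Representative of 3 passages.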

Series [2] concerns α-SMA in NRK-52E cells. In words: α-SMA protein expression by Western blot. The format is cell-based, rat. The note with it: 100 μM MGA 48 h. The method, boiled down:
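After 24 h serum starvation, cells received 100 uM MGA ± test agents for 48 h. Triton lysates were run on 10% SDS-PAGE and transferred to PVDF. Blots were probed overnight at 4°C with mouse anti-α-SMA (1:5000), then anti-mouse HRP (1:3000) and chemiluminescence. Membranes were stripped and re-probed for EFα1 (1:3000) as loading control. Densitometry; 3-4 cell passages.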
For orientation: In western blotting, separated proteins are transferred to a membrane and probed.

In series [3] the test system is TGF-β release from NRK-52E cells. In words: TGF-β release into cell media by ELISA. In kind it is cell-based, rat. The note with it: MGA 48 h. The procedure, abridged: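 Cells were seeded in 12-well plates, kept serum-free for 24 h, then treated with MGA ± test agents; serum-free cells served as controls. Media were collected on ice and TGF-β measured by ELISA (sensitivity 15 pg/ml). Release was expressed as ng/ml.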

For series [4], the system named is ERK1/2 in NRK-52E cells. In words: MGA-induced ERK1/2 phosphorylation by Western blot. The note with it: MGA 48 hours, immunoblot densitometry, n=3. In kind it is cell-based, rat. The method, boiled down:
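Cells were serum-starved for 24 h, then treated with 100 uM MGA for 48 h. Lysis was in Triton buffer, pH 7.4, with NaVO4, PMSF and leupeptin. 10-50 μg protein was run on 10% SDS-PAGE and transferred to PVDF. Blots were probed overnight at 4°C with anti-phospho-ERK1/2 (1:2000), then stripped and re-probed for total ERK1/2 (1:3000). Detection was HRP chemiluminescence, with densitometry. 3 cell passages.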

Series [5] relates to NRK-52E cells. In words: Cellular hypertrophy by 3H-leucine incorporation. In kind it is cell-based, rat. The note with it: 100 μM MGA 48 h. The procedure, abridged: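 Confluent NRK-52E cells were serum-starved for 24 h, then kept 48 h in serum-free medium ± 100 μM MGA and test agents. Cells were pulsed with 0.5 μCi 3H-leucine for the last 24 h at 37°C, washed in PBS and fixed 15 min in ice-cold 10% TCA. After 5% TCA washes, protein was dissolved in 0.05 N NaOH/0.1% SDS at 37°C and counted by scintillation. Triplicate wells; % of control per well; 5 cell passages.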

The test system of series [6] is NRK-52E cells. In words: Cell area in immunofluorescent images. The note with it: MGA 48 hours. In kind it is cell-based, rat. The procedure, abridged:
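NRK-52E cells were serum-starved for 24 h, then exposed to MGA for 48 h. Immunofluorescent images were taken. Fields were chosen at random and every cell in each field was measured. Cell area was expressed as % of control cell area.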

Series [7] relates to NRK-52E cells. Briefly: Intracellular angiotensin peptide content by RIA. In kind it is cell-based, rat. The method, boiled down: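 Cells were serum-free for 24 h, then given 100 uM MGA for 48 h; pellets were snap-frozen. Pellets were boiled 15 min in water, sonicated, acidified to 0.2% TFA and spun at 20,000g for 20 min at 4°C. Peptides were extracted on C18 (eluted in 80% methanol/0.2% TFA) and blanks subtracted. Ang I, Ang II and Ang-(1-7) were measured by separate RIAs; the Ang-(1-7) RIA also detects Ang-(2-7). Paired t-test versus control.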

Series [8] relates to ERK1/2 in NRK-52E cells. Briefly: TGF-β-induced ERK1/2 phosphorylation by Western blot. The note with it: TGF-β 5 ng/ml, 15 min incubation, n=3. The format is cell-based, rat. The method, boiled down: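 Rat kidney proximal epithelial NRK-52E cells in DMEM/F12 with 5% FBS are serum-starved 24 h, then exposed to TGF-β (5 ng/ml) for 15 min. Lysis is in Triton buffer (100 mM NaCl, 50 mM NaF, 5 mM EDTA, 1% Triton X-100, 50 mM Tris-HCl pH 7.4, plus NaVO4, PMSF, leupeptin), followed by sonication and a 10,000 g spin. 10-50 μg protein is run on 10% SDS-PAGE and blotted to PVDF. Phospho-ERK1/2 is detected by HRP chemiluminescence, then the membrane is stripped and reprobed for total ERK1/2. Bands are quantified by densitometry.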

In the case of `CC[C@H](C)[C@H](NC(=O)[C@H](Cc1ccc(O)cc1)NC(=O)[C@@H](NC(=O)[C@H](CCCNC(=N)N)NC(=O)[C@@H](N)CC(=O)O)C(C)C)C(=O)N[C@@H](Cc1c[nH]cn1)C(=O)N1CCC[C@H]1C(=O)O` [Ang-(1-7), Angiotensin-(1-7)], the “Metabolism of Ang-(1-7) to Ang-(1-4), MGA cells (abstract)” value in “Ang-” (supernatant of MGA-treated NRK-52E cells) is reported as 175 ± 9 fmol/min/mg protein. Moreover, in “Ang-” (supernatant of control NRK-52E cells), the “Metabolism of Ang-(1-7) to Ang-(1-4), control cells (abstract)” value was found to be 115 ± 11 fmol/min/mg protein.

For the compound “D-Ala^7-Ang-(1-7) [DAL, reference compound]”, in the series with α-SMA in NRK-52E cells [1], the “Effect of DAL on the inhibition of MGA-induced MT by Ang-(1-7) (α-SMA staining)” value is given as “appeared to be reversed”. For the same compound, the “Effect of DAL on the inhibition of MGA-induced α-SMA expression by Ang-(1-7)” value in the series with α-SMA in NRK-52E cells [2] (Ang-(1-7) 100 nM + DAL 10 μM) was “blocked”.

On to “MGA: AGE product: BSA incubated with 500 μM methylglyoxal for 24 hours”, for which the “TGF-β release, MGA alone” value in series [3] (ELISA of media, control 0.4 ± 0.1, n=6) is 1.16 ± 0.1 ng/mL. Moreover, in [3] (vs control), the “Fold increase of TGF-β release, MGA alone” value is “approximately 3 fold”. Also, in the series on ERK1/2 in NRK-52E cells [4], the “Fold increase in density of phosphorylated ERK 1, MGA alone” value amounted to 2.5 fold and the “Fold increase in density of phosphorylated ERK 2, MGA alone” value is on record as 4 fold. Also, the “Fold increase of 3H-leucine incorporation, MGA alone” value in the series with NRK-52E cells [5] is listed as “approximately 2 fold”. Besides, the “Fold induction of α-SMA protein expression, MGA alone” value with α-SMA in NRK-52E cells [2] (vs control cells) is reported as 3 fold. Besides, the “Fold increase of cell area, MGA alone” value in the series with NRK-52E cells [6] is given as “approximately 4 fold”. In the series with NRK-52E cells [6] (mean ± SEM n=3), the “Cell area, MGA alone” value is on record as 467 ± 70 % of control. Besides, the “Intracellular Ang-(1-7) peptide content” value in the series with NRK-52E cells [7] (100 uM MGA 48 h, RIA, mean ± SEM, n=3, control cells 396 ± 59) was determined as 219 ± 54 fmol/mg protein. In the series with NRK-52E cells [7] (100 uM MGA 48 h, RIA, n=3), the “Intracellular Ang I peptide levels vs control” value was “not different” and the “Intracellular Ang II peptide levels vs control” value is on record as “not different”. Further, the “Reduction of intracellular levels of Ang-(1-7)” value with NRK-52E cells [7] (MGA exposure 48 hours) is on record as “approximately 50%”.

With TGF-β, the “ERK1/2 phosphorylation, TGF-β alone” value in the series with ERK1/2 in NRK-52E cells [8] is given as “stimulated”.

The record behind these values is article PMC4254268 (Cellular signalling, 2014).
